In ChEMBL document CHEMBL1154217, “Antimalarial and cytotoxic depsidones from the fungus Chaetomium brasiliense” (J Nat Prod, 2009) one finds IC50, MIC and Activity data, which are given here for 15 compounds.

Structures are written as SMILES. In brackets after ≈: the same amount, converted by molar mass. Activity calls are given as the source filed them. The calls are words filed in the database; no cut-off is given here.

Test [1] concerns Candida albicans. Description: Antifungal activity against Candida albicans by XTT assay. In kind it is functional, organism-based. In a few lines:
(§1)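 Clinical isolate of Candida albicans tested by an assay modified from the soluble formazan (XTT) method. Viable cells were quantified from XTT formazan absorbance at 450 nm. Amphotericin B served as the reference substance.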

In test [2] the test system is Plasmodium falciparum. Description: Antimalarial activity against multi drug-resistant Plasmodium falciparum K1 assessed as [3H]hypoxanthine uptake after 18 hrs by microculture radioisotope technique. The class given is functional, organism-based. In a few lines:
(§2)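 Multidrug-resistant P. falciparum K1 was cultured by the Trager and Jensen method and tested in vitro by microculture radioisotope technique. Growth was read as [³H]-hypoxanthine uptake, and IC50 was taken as the concentration giving 50% reduction in parasite growth. Artemisinin served as the reference standard.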

Test [3] is described as follows: Cytotoxicity against human BC1 cells by SRB assay. In kind it is functional, cell-based.
Test [4] in a line: Cytotoxicity against human KKU100 cells by MTT assay. The class given is functional, cell-based.
Test [5] is described as follows: Cytotoxicity against human KKU-M139 cells by MTT assay. In kind it is functional, cell-based.
A short description of test [6]: Cytotoxicity against human KKU-M156 cells by MTT assay. In kind it is functional, cell-based.
Test [7] can be described thus: Cytotoxicity against human KKU-M213 cells by MTT assay. The class given is functional, cell-based.
Test [8] is described as follows: Cytotoxicity against human KKU-M214 cells by MTT assay. The class given is functional, cell-based.
For test [9], the system named is Mycobacterium tuberculosis. Description: Antimycobacterial activity against Mycobacterium tuberculosis H37Ra after 4 days by almar blue assay. The note with it: 96 h. The class given is functional. The essentials:
(§3)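 M. tuberculosis H37Ra was tested by microplate Alamar Blue assay (MABA), with isoniazid and kanamycin sulfate as reference drugs.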

Test [10] relates to KB. Description: Cytotoxicity against human KB cells by SRB assay. The class given is functional, cell-based.
The subject of another test is NCI-H187. Description: Cytotoxicity against human NCI-H187 cells by SRB assay. The class given is functional, cell-based.
For test [11], the system named is Mycobacterium tuberculosis. Description: Antimycobacterial activity against Mycobacterium tuberculosis H37Ra at > 50 ug/mL after 4 days by almar blue assay. In kind it is functional, organism-based. In a few lines:
as §3

In test [12] the test system is Candida albicans. Description: Antifungal activity against Candida albicans at > 50 ug/mL by XTT assay. The class given is functional, organism-based. The essentials:
as §1

For another test, the system named is BC1. Description: Cytotoxicity against human BC1 cells at > 50 ug/mL by SRB assay. The class given is functional, cell-based.
The subject of test [13] is Plasmodium falciparum. Description: Antimalarial activity against multi drug-resistant Plasmodium falciparum K1 assessed as [3H]hypoxanthine uptake at > 50 ug/mL after 18 hrs by microculture radioisotope technique. In kind it is functional, organism-based. The essentials: as §2
For test [14], the system named is KB. Description: Cytotoxicity against human KB cells at > 50 ug/mL by SRB assay. In kind it is functional, cell-based.

As to `C[C@@H]1[C@H](O)[C@@H](C)/C=C/C=C/C=C/C=C/C=C/C=C/C=C/[C@H](O[C@@H]2O[C@H](C)[C@@H](O)[C@H](N)[C@@H]2O)C[C@@H]2O[C@](O)(C[C@@H](O)C[C@@H](O)[C@H](O)CC[C@@H](O)C[C@@H](O)CC(=O)O[C@H]1C)C[C@H](O)[C@H]2C(=O)O` [AMPHOTERICIN B], the midpoint of inhibition in the test on Candida albicans [1], the IC50, lay at 0.034 µg/mL (≈ 0.0368 µM).
As to `C[C@@H]1CC[C@H]2[C@@H](C)C(=O)O[C@@H]3O[C@@]4(C)CC[C@@H]1[C@]32OO4` [ARTEMISININ], the IC50 in the test on Plasmodium falciparum [2] is 0.001 µg/mL (≈ 0.00354 µM).
Regarding `Cc1c2ccncc2c(C)c2c1[nH]c1ccccc12` [ELLIPTECINE], the IC50 in [3] came out at 0.26 µg/mL (≈ 1.06 µM); in [4], 7.11 µg/mL (≈ 28.9 µM); in [5] it was 1.21 µg/mL (≈ 4.91 µM); in test [6], 2.02 µg/mL (≈ 8.2 µM); in [7], 0.3 µg/mL (≈ 1.22 µM); in test [8] it was 0.21 µg/mL (≈ 0.853 µM).
Take `NNC(=O)c1ccncc1` [ISONIAZID]: the minimum inhibitory concentration (MIC) in [9] is 0.05 µg/mL (≈ 0.365 µM).
`NC[C@H]1O[C@H](O[C@H]2[C@H](O)[C@@H](O[C@H]3O[C@H](CO)[C@@H](O)[C@H](N)[C@H]3O)[C@H](N)C[C@@H]2N)[C@H](O)[C@@H](O)[C@@H]1O.O=S(=O)(O)O` [KANAMYCIN SULFATE] yielded an MIC in [9] of 2.5 µg/mL.
Take `Cc1cc(O)c(C=O)c2c1C(=O)Oc1c(cc3c(c1C)C(=O)CC(C)(C)O3)O2` [MOLLICELLIN B]: the IC50 in the test on Plasmodium falciparum [2] was determined as 4.7 µg/mL (≈ 12.3 µM); with KB [10], 37.1 µg/mL (≈ 97 µM); with NCI-H187 it was 14.7 µg/mL (≈ 38.4 µM); in test [4], 4.63 µg/mL (≈ 12.1 µM); in test [5], 11.7 µg/mL (≈ 30.5 µM); in test [6], 15.7 µg/mL (≈ 41 µM). The IC50 in [7] was 6.94 µg/mL (≈ 18.2 µM); in test [8], 4.5 µg/mL (≈ 11.8 µM). Further, the result (in test [11]; in the test on Candida albicans [12]) was inactive.
In the case of `COc1c(O)c2c(c(C)c1C(=O)C=C(C)C)Oc1c(C=O)c(O)cc(C)c1C(=O)O2` [MOLLICELLIN C], the IC50 in the test on Plasmodium falciparum [2] turned out to be 9.1 µg/mL (≈ 22.1 µM); with Candida albicans [1], 49.9 µg/mL (≈ 121 µM); in the test with KB [10] it was 46.3 µg/mL (≈ 112 µM); in the test with NCI-H187, 3.1 µg/mL (≈ 7.52 µM); in [4] it was 5.12 µg/mL (≈ 12.4 µM); in test [5] it was 2.51 µg/mL (≈ 6.09 µM). In addition, the IC50 turned out to be 4.18 µg/mL (≈ 10.1 µM) in test [6], 3.2 µg/mL (≈ 7.76 µM) in [7] and 3.35 µg/mL (≈ 8.12 µM) in test [8]. Also, the outcome (in test [11]; in the test on BC1) was inactive.
For `COc1c(O)c2c(c(C)c1C(=O)C=C(C)C)Oc1c(C=O)c(O)c(Cl)c(C)c1C(=O)O2` [MOLLICELLIN E], the IC50 with Plasmodium falciparum [2] was found to be 3.2 µg/mL (≈ 7.16 µM); in the test with Candida albicans [1], 39.7 µg/mL (≈ 88.8 µM); with NCI-H187, 1 µg/mL (≈ 2.24 µM); in test [4], 4.83 µg/mL (≈ 10.8 µM); in [5], 5.03 µg/mL (≈ 11.3 µM); in test [6], 5.22 µg/mL (≈ 11.7 µM). The values for the IC50 in test [7] and in [8] were 4.44 µg/mL (≈ 9.94 µM) and 7.81 µg/mL (≈ 17.5 µM), respectively. Further, the result in [11] was inactive.
Take `Cc1c2c(c(O)c3c1C(=O)CC(C)(C)O3)OC(=O)c1c(C)c(Cl)c(O)c(C=O)c1O2` [MOLLICELLIN F]: the IC50 was determined as 37.9 µg/mL (≈ 87.6 µM) in the test with KB [10]; 13.1 µg/mL (≈ 30.3 µM) in the test on NCI-H187; 5.21 µg/mL (≈ 12 µM) in test [4]; 5.21 µg/mL (≈ 12 µM) in test [5]; 5.36 µg/mL (≈ 12.4 µM) in test [6]; 4.98 µg/mL (≈ 11.5 µM) in test [7]. For the same compound, it took 4.4 µg/mL (≈ 10.2 µM) to reach half-maximal inhibition in [8] (IC50). Besides, the outcome (in the test on Plasmodium falciparum [13]; in test [11]) was inactive.
For `CC(C)=CCc1c(O)cc2c(c1C)OC(=O)c1c(C)cc(O)c(C=O)c1O2` [MOLLICELLIN H], the 50% inhibitory concentration (IC50) in the test on KB [10] is 16.6 µg/mL (≈ 45.1 µM); in the test with NCI-H187, 3.9 µg/mL (≈ 10.6 µM). In test [11], the result was inactive.
Take `CC(C)=CCc1c(O)cc2c(c1C)OC(=O)c1c(C)c(Cl)c(O)c(C=O)c1O2` [MOLLICELLIN J]: the results for the IC50 in the test with Plasmodium falciparum [2], with KB [10] and with NCI-H187 were 4.9 µg/mL (≈ 12.2 µM), 29.1 µg/mL (≈ 72.2 µM) and 23.3 µg/mL (≈ 57.8 µM), respectively. The result in test [11] was inactive.
As for `COc1cc2c(c(C)c1C(=O)C=C(C)C)OC(=O)c1c(C)cc(O)c(C=O)c1O2` [MOLLICELLIN L], the IC50 in the test on Plasmodium falciparum [2] came out at 3.4 µg/mL (≈ 8.58 µM); with KB [10] it was 33.9 µg/mL (≈ 85.5 µM); in the test with NCI-H187, 9.5 µg/mL (≈ 24 µM); in test [5], 8.55 µg/mL (≈ 21.6 µM); in [6] it was 6.04 µg/mL (≈ 15.2 µM); in test [7] it was 13.2 µg/mL (≈ 33.3 µM). This compound also yielded an IC50 in test [8] of 4.51 µg/mL (≈ 11.4 µM). The result (in test [11]; in the test on Candida albicans [12]) was inactive.
As to `Cc1c2c(cc3c1C(=O)CC(C)(C)O3)Oc1c(C=O)c(O)c(Cl)c(C)c1C(=O)O2` [MOLLICELLIN M], the IC50 in the test with Plasmodium falciparum [2] was found to be 2.9 µg/mL (≈ 6.96 µM); in the test with NCI-H187, 0.68 µg/mL (≈ 1.63 µM); in [4], 6.28 µg/mL (≈ 15.1 µM). The outcome (in test [11]; in the test on Candida albicans [12]; with KB [14]; in the test on BC1) was inactive.
Consider `Cc1cc(O)c(C=O)c2c1C(=O)Oc1c(O)c3c(c(C)c1O2)C(=O)CC(C)(C)O3` [MOLLICELLIN N], for which the IC50 stood at 25.9 µg/mL (≈ 65 µM) in the test with KB [10]; 13.5 µg/mL (≈ 33.9 µM) in the test with NCI-H187; 6.46 µg/mL (≈ 16.2 µM) in test [4]; 4.34 µg/mL (≈ 10.9 µM) in test [5]; 2.9 µg/mL (≈ 7.28 µM) in test [6]; 3 µg/mL (≈ 7.53 µM) in test [7]. In test [8], half-maximal inhibition (IC50) required 5.05 µg/mL (≈ 12.7 µM). Further, the result (in the test with Plasmodium falciparum [13]; in test [11]; with Candida albicans [12]) was inactive.
Take `CC(C)=CC(=O)c1c(O)cc2c(c1C)OC(=O)c1c(C)cc(O)c(C=O)c1O2` [MOLLICELLINE K]: the half-inhibitory concentration (IC50) in the test on Plasmodium falciparum [2] worked out at 1.2 µg/mL (≈ 3.14 µM); in the test on Candida albicans [1], 1.2 µg/mL (≈ 3.14 µM); in the test with KB [10] it was 1.9 µg/mL (≈ 4.97 µM); in [3], 6.8 µg/mL (≈ 17.8 µM); in the test with NCI-H187, 0.35 µg/mL (≈ 0.915 µM); in [4] it was 4.46 µg/mL (≈ 11.7 µM). Besides, the IC50 in test [5] was 13.9 µg/mL (≈ 36.5 µM); in test [6], 6.65 µg/mL (≈ 17.4 µM); in test [8] it was 4.92 µg/mL (≈ 12.9 µM). For the same compound, in test [9], it took 12.5 µg/mL (≈ 32.7 µM) to inhibit growth (MIC).
